Bioassay records (PubChem BioAssay)
WT yeast gro inh: growth inhibition of WT yeast, mitochondrial fusion screen | 190,000 compounds, 2.1% hits | AID 1362 | inhibition, % at 10 µM | mitochondrial fusion phenotypic screen, WT strain; in the data active = inhibition above about 58%; tested in S. cerevisiae
CHOP inh: CHOP inhibition in unfolded protein response; CHO-K1 CHOP-promoter luciferase, tunicamycin-induced, 15-18 h; inhibition, % at 10 µM; 220,000 compounds, 3.8% hits;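 active = compounds that reduced the stress-induced luciferase reporter signal by more than about 70% of percent inhibition, limit read from the data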
MPTP block: inhibitors of mitochondrial permeability transition pore; isolated mouse mitochondria, Ca2+ swelling absorbance, 30 min; inhibition, % at 10 µM; 360,000 compounds, 1.4% hits; AID 602449;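 active = inhibition of 50% or more, scaled per plate between neutral and stimulator controls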
GRIN3A LBD mod: NR3A (human) ligand-binding domain modulation | NR3A LBD differential scanning fluorimetry, Tm shift; 0% = protein alone, 100% = glycine-bound protein | Tm shift relative to glycine control, % at 25 µM | 340,000 compounds, 2.5% hits;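 active = melting temperature shift of at least 10% of the positive control shift, at one fixed dose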
EBV gp42 block: inhibitors of Epstein-Barr virus glycoprotein 42; Q1HVG2; Fluorescence polarization binding assay, mP read-out; inhibition, % (tested at 21.74 µM); 220,000 compounds, 0.42% hits; AID 1085; in the data active = inhibition above about 50%
Target sequence (Q1HVG2 whole entry, looked up): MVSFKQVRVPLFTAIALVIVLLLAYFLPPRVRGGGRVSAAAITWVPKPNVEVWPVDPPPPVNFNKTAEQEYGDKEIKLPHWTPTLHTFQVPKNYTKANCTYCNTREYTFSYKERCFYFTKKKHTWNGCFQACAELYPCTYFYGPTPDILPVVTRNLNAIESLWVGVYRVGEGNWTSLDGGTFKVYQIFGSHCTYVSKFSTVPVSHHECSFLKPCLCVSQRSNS
TbMetRS inhib: blocks T. brucei methionyl-tRNA synthetase activity; purified T. brucei MetRS, ATP depletion, Kinase-Glo luminescence; inhibition, % at 11.9 µM; 360,000 compounds, 0.4% hits; AID 624268;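 active = inhibition above a per-plate cutoff of the control wells' mean inhibition plus 3 SD, cut at about 5.5% in these data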
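Dosing: 11.9 µM compound single dose, 0.9% DMSO; Assay system: purified T. brucei MetRS enzyme; Measured by: Kinase-Glo luciferase luminescence reporting remaining unconsumed ATP; Schedule: 15 min plus 2 h at 25 °C.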
Of the large screens only hits and unclear results are named; the others gave an inactive call; ! = a repeat was not active. An excerpt weighted towards active compounds, which were near 6.4% of everything screened.

CCOc1ccc(/C=C(\C#N)C(=O)Nc2ccccn2)cc1	none (no result: WT yeast gro inh, CHOP inh, EBV gp42 block)
Cc1ccc(NC(=O)[C@@H](NC(=O)c2cccc(S(=O)(=O)N3CCOCC3)c2)C(C)C)cc1C	none
CCOC(=O)c1cc2c(ccn2C)n1Cc1ccccc1C	CHOP inh 70.3
CCC(C)Sc1ccc(-c2nc3ccc(C)cn3c2NC2CCCCC2)cc1 (configuration not stated)	none (no result: WT yeast gro inh, CHOP inh, MPTP block, EBV gp42 block, TbMetRS inhib)
COCc1cc(C)nc(OCC(=O)N/N=C/c2ccc(-c3cc([N+](=O)[O-])ccc3Cl)o2)c1C#N	CHOP inh 92.3
Cc1cc(C(=O)O)ccc1-c1ccc(/C=C2\NC(=O)N(Cc3ccccc3Cl)C2=O)o1	CHOP inh 73.2
CC(O)(c1ccc(F)c(F)c1)c1nc(-c2cccc(C#N)c2)cs1 (configuration not stated)	none (no result: WT yeast gro inh, CHOP inh, GRIN3A LBD mod, EBV gp42 block)
COc1cc(/C=N\Nc2nc(-c3ccc(C)cc3)c(NC(C)=O)s2)ccc1O	none (no result: WT yeast gro inh)
S=C(NCCc1ccccc1)NN=C1CCCCCC1	WT yeast gro inh 66
Cc1ccc(S(=O)(=O)c2cc3c(=O)n4cccc(C)c4nc3n(Cc3ccncc3)c2=N)cc1	GRIN3A LBD mod 11 (no result: WT yeast gro inh, CHOP inh, EBV gp42 block)
N[C@@H](C(=O)N[C@@H]1C(=O)N2C(C(=O)O)=C(Cl)CS[C@H]12)c1ccccc1	none
Fc1ccc(C(c2ccc(F)cc2)N2CCN(C/C=C/c3ccccc3)CC2)cc1	WT yeast gro inh 82, CHOP inh 84!
Nc1ccc2c(c1)N1CCN=C1S2	none
Cc1ccc(Nc2nnc(SC/C(O)=C(\C#N)c3nc4ccccc4[nH]3)s2)c(C)c1	GRIN3A LBD mod 12.9
Nc1c(-c2ccccc2)c(CSc2nc3ccccc3[nH]2)nn1-c1cccc(Cl)c1	WT yeast gro inh 71.0
CC1(C)Cc2c(C#N)c(N3CCN(C(=O)c4ccco4)CC3)nc(Cc3ccccc3)c2CO1	CHOP inh 88
CCCNC(=O)C1CCN(S(=O)(=O)c2ccc3[nH]c(=O)ccc3c2)CC1	GRIN3A LBD mod 17 (no result: WT yeast gro inh, CHOP inh, EBV gp42 block)
N#Cc1cnc(Nc2ccc(F)cc2)nc1N	GRIN3A LBD mod 13 (no result: WT yeast gro inh)
Cc1ccc(C(=O)OCC(=O)c2ccccc2)cc1	GRIN3A LBD mod 18.8 (no result: WT yeast gro inh, CHOP inh, EBV gp42 block)
Cc1ccc(Oc2nccc(-c3ccc(Cl)cc3)n2)cc1	CHOP inh 78.3
CCC(CC)c1nnc(NC(=O)c2cc(-c3ccccc3)nc3ccccc23)s1	none
O=C1c2cccc3c(O)ccc(c23)C(=O)N1Cc1ccco1	EBV gp42 block 171.9
Cc1nn(-c2ccccc2)c(N2CCCC2)c1/C=N/NC(=O)c1cccc(S(=O)(=O)Nc2ccc(Cl)cc2)c1	GRIN3A LBD mod 13.4
Cc1cc(=O)n2nc(N3CCC(C(=O)NCC(C)c4ccccc4)CC3)sc2n1 (configuration not stated)	GRIN3A LBD mod 10.5 (no result: WT yeast gro inh, CHOP inh, EBV gp42 block)
O=c1c2cccnc2[nH]c(=S)n1CCCN1CCN(c2ccccc2F)CC1	CHOP inh 89
O=C(N/N=C/c1ccc(-c2cccc([N+](=O)[O-])c2)o1)c1ccccc1O	GRIN3A LBD mod 19.3
NS(=O)(=O)c1cccc(NC(=O)CSc2nnc(C3CC3)n2C2CC2)c1	none (no result: WT yeast gro inh, CHOP inh, EBV gp42 block)
COc1ccc(-c2nnc(SCc3ccc(C(=O)O)cc3)o2)cc1OC	none (no result: WT yeast gro inh, CHOP inh, EBV gp42 block)
O=C(CSc1nnc2scc(-c3ccccc3)n12)Nc1ccc2c(c1)OCCO2	WT yeast gro inh 73
COc1ccc(/C=C/c2nc(-c3ccccc3O)n[nH]2)cc1OC	GRIN3A LBD mod 27
CC1=NN(c2ccc(C(=O)O)cc2)C(=O)/C1=C/c1ccc(-c2ccccc2F)o1	none (no result: WT yeast gro inh, CHOP inh, GRIN3A LBD mod, EBV gp42 block)
COCCCNC(=O)c1ccc2c(=O)n(Cc3ccc(Cl)cc3)c(=S)[nH]c2c1	none (no result: WT yeast gro inh, CHOP inh, EBV gp42 block)
CCCN(CCC)Cc1c(C(=O)OCC)nnn1-c1nonc1N	CHOP inh 86
NC(=S)N/N=C/c1ccc(-c2cc(Cl)ccc2Cl)o1	WT yeast gro inh 72
CCCCNC(=O)C1CCN(S(=O)(=O)c2cnc[nH]2)CC1	WT yeast gro inh 70.9
COC(=O)c1ccc2c(=O)n(CCCCCC(=O)NCCNC(C)=O)c(=O)[nH]c2c1	none
CC(C)(C)c1cc[n+](-c2[nH]c(=O)sc2/C=N/NC([S-])=Nc2ccccc2)cc1	EBV gp42 block 117.2 (no result: WT yeast gro inh)
O=C(COc1cccc(NC(=O)c2ccco2)c1)c1ccc(F)cc1	none
C=CCn1cc(/C=N\NC(=O)c2cc3c(ccc4ccccc43)o2)c2ccccc21	none
COc1ccc(S(=O)(=O)N2CCN(C(=O)c3cnc(C)cn3)CC2)cc1	none
CC1=Nc2ccccc2/C1=C\c1nc(-c2ccccc2)oc1O	GRIN3A LBD mod 10
CCOC(=O)c1c(-c2cccc([N+](=O)[O-])c2)csc1N	none
Cc1cc(C)n(Cc2ccccc2)c(=O)c1S(=O)(=O)c1ccccc1	none
O=C1C=C(c2cc(C(F)(F)F)cc(C(F)(F)F)c2)C[C@@H](c2ccc(Cl)cc2)C1	GRIN3A LBD mod 12.9 (no result: WT yeast gro inh, CHOP inh, EBV gp42 block)
CCCCCCCCN1C(=O)[C@H](CC(=O)NCC2CCCCC2)C[C@@]2(C(=O)OC)CC(C)(C)CC=C12	none (no result: WT yeast gro inh, CHOP inh, GRIN3A LBD mod, EBV gp42 block)
CC(=O)n1cc(/C=N/NC(=O)c2ccc(Cl)cc2)c2ccccc21	GRIN3A LBD mod 15.3 (no result: WT yeast gro inh, CHOP inh, EBV gp42 block)
CC1(C)OC(c2ccccc2)=C/C(=C/C=Nc2ccccc2)O1	none
COc1ccccc1-c1nc2ccccc2nc1-c1ccccc1OC	none
Cc1nc(SCC(=O)N2CCN(c3ccccc3)CC2)n[nH]1	none (no result: WT yeast gro inh, CHOP inh, EBV gp42 block)
COc1cc(N=c2ssnc2Cl)cc(OC)c1OC	CHOP inh 94
FC(F)(F)c1ccc(Cl)c(N/N=C/c2ccc(N3CCOCC3)s2)c1	WT yeast gro inh 58
O=C(/C=C/c1ccc(Cl)cc1)NCCSc1ccccc1	none
COc1ccccc1N1CCN(C(=O)c2c(C)noc2C)CC1	none (no result: WT yeast gro inh)
COc1cccc(S(=O)(=O)NCc2ccc(C(=O)Nc3ccc(Cl)c(Cl)c3)cc2)c1	GRIN3A LBD mod 25.4
CCOC(=O)c1c(C)[nH]c(C)c1C(=O)COC(=O)c1cc2ccccc2cc1O	WT yeast gro inh 74
C=CCOC(=O)C1=C(C)NC(SC)=C(C#N)C1c1ccc(OCC)cc1 (configuration not stated)	CHOP inh 95
COc1ccccc1N/C(N)=N/c1nc(CSc2ccc(C)cc2)cc(=O)[nH]1	none
CCOC(=O)c1c(NC(=O)C2=C(C)NC(=S)NC2c2ccc(C)cc2)sc(C)c1C (configuration not stated)	CHOP inh 74
Cc1cc(Cl)ccc1NC(=S)NCc1ccc(S(N)(=O)=O)cc1	none
COc1ccc(S(=O)(=O)N2CCCCCC2)cc1N(C)S(=O)(=O)c1ccccc1	GRIN3A LBD mod 12
